24 compounds from PubChem BioAssay can be followed below.

The target of assay [1] is (Lyso)-N-acylphosphatidylethanolamine lipase (Mus musculus) (UniProt Q8VD66). Kind of assay: mouse ABHD4 hydrolase blockers, triplicate – biochemical, fluorescence polarization, confirmation (AID 720658). As to conditions: purified mABHD4, FP-Rh probe fluorescence polarization; at 8.92 µM; hits give high values. In outline:
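System: mouse wild-type ABHD4 enzyme; also added: Rhodamine-tagged fluorophosphonate probe FP-Rh; schedule: 45 min compound pretreatment plus 60 min FP-Rh labeling, 25 °C; detection: fluorescence polarization, excitation 525 nm, emission 598 nm; control set: S159A mutant ABHD4 plus DMSO as 100%, wild-type plus DMSO 0%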
In general terms: In fluorescence polarisation assays a small probe gives low polarisation when free and higher when bound to something large.

For assay [2], the target named is Oxysterols receptor LXR-beta (Homo sapiens) (UniProt P55055). Kind of assay: nonspecific reporter activation via LXR – cell-based, luminescence, HEK293, H. contortus campaign, counter-screen for hcDAF-12 agonist project, confirmation (AID 743027;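 active means mean percent activation of the reporter above a cutoff set as the average over tested compounds plus their standard deviation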). As to conditions: HEK293 Gal4-LXR tk-luc reporter, 24 h, at 6.8 µM, hits give high values, normalized: DMSO 0%, positive control 100%. An outline of the steps:
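System: HEK293 cells transfected with Gal4-LXR vector plus GAL4-driven tk-luciferase reporter / Replicates: triplicate wells per compound / Detection: luciferase luminescence read with One-Glo reagent / Read-out basis: % activation / Timing: 24 h compound exposure at 37 °C, 5% CO2 / Benchmarks: DMSO low control, positive-control high control / Compound dosing: 6.8 µM single dose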
(In general: A counterscreen serves to expose hits that act by an unwanted route or on another target.)

The test system of assay [3] is Nuclear hormone receptor DAF-12 (Haemonchus contortus). Briefly: hcDAF-12 luciferase reporter activation, retest – cell-based, luminescence, HEK293, lit1-tk-luc, triplicate, confirmation (AID 743032;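 active means mean activation across triplicate tests above the threshold derived from the earlier primary screen, cut at about 5.5% in these data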;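 further: 0% = DMSO only wells and 100% = 3 µM Δ7-dafachronic acid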). As to conditions: HEK293 hcDAF-12 lit1-tk-luc reporter, at 6.8 µM, hits give high values, % of Δ7-dafachronic acid response. Background: Reporter assays use an easily measured gene product as a stand-in for the process of interest.

The test system of assay [4] is DAF-12 nuclear receptor (Heterodera glycines), GAL4-LBD fusion. Kind of assay: hgDAF-12 GAL4 fusion reporter activation, retest – cell-based, luminescence, HEK293, GAL4-LBD fusion, confirmation (AID 743050;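 active means mean activation over triplicate wells above the hit cutoff derived from the earlier primary screen, cut at about 11% in these data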;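 further: 0% = DMSO low control and 100% = 2 mM sodium butyrate high control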). The note with it: HEK293 GAL4-hgDAF12 luciferase reporter, agonist mode; at 6.8 µM; hits give high values; percent of butyrate response.
Assay [5] has as its target Oxysterols receptor LXR-beta (Homo sapiens) (UniProt P55055). Kind of assay: nonspecific reporter activation via LXR – cell-based, luminescence, HEK293, H. glycines campaign, counter-screen for hgDAF-12 agonist project, confirmation (AID 743051;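 active means mean activation of the triplicate above a set limit carried over from the primary screen, none filed active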). As to conditions: HEK293 Gal4-LXR luciferase reporter, 24 h; at 6.8 µM; hits give high values. In outline: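 Assay system: Gal4-LXR luciferase reporter HEK293 cells; times: 3 h cell plating, then 24 h compound exposure at 37 °C; signal: luciferase luminescence; benchmarks: DMSO low control, 0.68% final; replication: n 3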

The list shows a part of the results. Values without a mark were called inactive. Activity calls are given as the source filed them.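 How the source made its calls, unless noted: active means mean inhibition across replicates above the hit cutoff set in the primary screen (cut at about 30% in these data); inactive means the rest.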

Oxysterols receptor LXR-beta (Homo sapiens), sequence (P55055 whole entry, looked up, the tested form may be a part): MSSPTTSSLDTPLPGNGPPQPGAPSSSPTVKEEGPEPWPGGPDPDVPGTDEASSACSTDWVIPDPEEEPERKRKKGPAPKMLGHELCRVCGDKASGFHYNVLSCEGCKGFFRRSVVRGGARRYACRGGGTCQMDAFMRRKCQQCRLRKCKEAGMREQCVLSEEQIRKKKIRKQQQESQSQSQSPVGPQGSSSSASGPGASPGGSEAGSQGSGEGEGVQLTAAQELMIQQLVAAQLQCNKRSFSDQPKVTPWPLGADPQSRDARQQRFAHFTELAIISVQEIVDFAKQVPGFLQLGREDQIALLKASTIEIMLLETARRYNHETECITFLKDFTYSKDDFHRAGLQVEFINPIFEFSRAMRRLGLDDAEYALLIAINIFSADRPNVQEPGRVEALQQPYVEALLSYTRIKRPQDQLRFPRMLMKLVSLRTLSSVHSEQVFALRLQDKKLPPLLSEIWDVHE
(Lyso)-N-acylphosphatidylethanolamine lipase (Mus musculus), sequence (Q8VD66 whole entry, looked up): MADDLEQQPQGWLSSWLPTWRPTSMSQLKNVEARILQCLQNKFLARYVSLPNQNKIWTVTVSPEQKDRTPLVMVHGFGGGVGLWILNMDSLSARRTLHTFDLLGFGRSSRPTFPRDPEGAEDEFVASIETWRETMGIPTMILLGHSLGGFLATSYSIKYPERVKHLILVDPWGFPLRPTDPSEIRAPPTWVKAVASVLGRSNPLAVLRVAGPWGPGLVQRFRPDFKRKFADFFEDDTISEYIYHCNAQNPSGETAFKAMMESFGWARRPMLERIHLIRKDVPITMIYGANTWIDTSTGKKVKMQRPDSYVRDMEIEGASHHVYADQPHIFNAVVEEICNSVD

As a reminder, the inhibition is the relative decrease from the control value, in per cent. As for `CCOC(=O)Cn1c2c(n(-c3ccc(F)cc3)c1=O)C=C(c1ccccc1)[C@@H](C)C(C(=O)N(C)C1CCCCC1)=C2`, the inhibition in assay [1] was 29.3%.
Turning to `O=C(O)c1cc([N+](=O)[O-])c(Nc2cccc3ccccc23)c([N+](=O)[O-])c1`, the inhibition in assay [1] is 39.9% (active).
For `COc1cc(/C=C2/C(=O)NN(c3cccc(Cl)c3)C2=O)cc(Br)c1O`, the inhibition in assay [1] was 38.8% (active).
Still for that read-out and setting: in the case of `O=C(COC(=O)c1ccc(O)cc1O)c1ccc2c(c1)OCCO2` it was 40.2% (active).
Consider `O=C(NC1CCCCC1)C(c1cc2ccccc2o1)n1c(=O)c(-c2ccco2)nc2ccccc21` (stereo not given), for which the activation is 0.03% in assay [2] and 5.1% in assay [3].
As to `Cc1cccc(-n2cnc(C(=O)NNC(=S)Nc3ccccc3)c2)n1`, in assay [1], the inhibition was 57.2% (active).
For `Cc1cccc(N2CCN(Cc3nc(C4CC4)no3)CC2)n1`, in assay [1], the inhibition is -2.12%.
For the compound `CCc1cc2c(=O)c(-c3ccon3)c(N)oc2cc1OC`, the results for the activation in assay [2] and in assay [3] were 0.84% and 6.18% (active), respectively.
For `CC(C)(C)NC(=O)C(c1ccncc1)N(C(=O)CNC(=O)c1ccco1)c1ccc2c(c1)OCO2` (stereo not given), the results for the activation in assay [2] and in assay [3] were -0.43% and -0.59%, respectively.
For the compound `COC(=O)c1oc2ccc(Br)cc2c1NC(C)=O`, the inhibition in assay [1] was -0.79%.
Consider `CC(C)c1ccc(CC(=O)N2CCC2(C)C(=O)NS(=O)(=O)c2ccc(C(C)(C)C)cc2)cc1` (stereo not given), for which the inhibition in assay [1] is 68.5% (active).
Still for that read-out and setting: in the case of `CCOc1cc(/C=C2/N=C(c3ccc(C(C)(C)C)cc3)OC2=O)cc(Cl)c1OS(C)(=O)=O` it was 18.8%.
The same measure, in the same setting: in the case of `O=[N+]([O-])c1cc(Br)c(O)c(/C=N/Nc2nc3ccccc3s2)c1` it was 69.5% (active); in that of `C/C(=N\NC(=O)c1ccc(C)cc1)C1C(=O)c2ccccc2C1=O`, 35.3% (active).
`O=C(O)c1ccc(N/N=C/c2cn(-c3ccccc3)nc2-c2cccs2)cc1`: the inhibition in assay [1] was 57.4% (active). Moreover, the activation in assay [4] is 19.1% (active); in assay [5], 0.89%.
Regarding `CCC(CO)Oc1cc(NC(=O)c2cccc(F)c2)c2ncn(C(C)C)c2c1` (stereo not given), in assay [1], the inhibition is 1.62%.
As to `O=c1[nH]c(CCl)nc2cc(-c3ccc(Cl)cc3)sc12`, the values for the activation in assay [2] and in assay [3] were 0.52% and 1.27%, respectively.
The corresponding values for `Cc1cnc(NC(=O)c2ccc(Cl)nc2)s1` are 0.78% and 11.4% (active).
Take `CCOC(=O)[C@H]1Nc2ccc(Cl)cc2[C@@H]2[C@H]1C1CC(c3ccccc31)N2C(=O)OCc1ccccc1` (stereo not given in full): in assay [1], the inhibition was 42% (active).
Turning to `NC(=O)c1c(NC(=O)c2ccccc2)sc2c1CCCC2`, the values for the activation in assay [2] and in assay [3] were 1.21% and 13.6% (active), respectively.
Take `c1ccc2sc(NN=C3CCCC3)nc2c1`: the inhibition in assay [1] is -1.86%. Besides, the values for the activation in assay [2] and in assay [3] were 1.38% and 6.89% (active), respectively.
For `Cc1ccccc1Nc1nnc(SCC(=O)c2cc3ccccc3o2)s1`, the activation is -0.11% in assay [2] and 1.9% in assay [3].
Take `COc1ccc(Br)cc1/C=N/Nc1ccc(Cl)c(C(=O)O)c1`: in assay [1], the inhibition was 32.5% (active).
As to `COc1ccc2nc(Nc3nc4ccc(NC(C)=O)cc4s3)sc2c1`, the inhibition in assay [1] is 39.4% (active).
